These results are taken from ChEMBL document CHEMBL1124464, “Peripherally acting enkephalin analogues. 2. Polar tri- and tetrapeptides” (1989).

Type in all cases: functional
For experiment [1], the system named is Mus musculus. The experiment in a line: Antinociceptive activity of perorally administered compound (20 mg) in phenyl-p-benzoquinone induced writhing mice. The essentials: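 Female CD1 mice (Charles River), groups of five to six, dosed orally by blunt intragastric needle (10 mL kg-1) 30 min before ip PBQ at 2.5 mg kg-1. Abdominal constrictions/hind-limb extensions were counted over 2.5 min starting 10 min after PBQ. ED50 is the dose halving writhes versus vehicle, estimated by linear regression.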
In general terms: In writhing tests, fewer writhes than in controls are read as antinociception.

The test system of experiment [2] is Mus musculus. In words: Antinociceptive activity of subcutaneously administered compound in phenyl-p-benzoquinone induced writhing mice. Particulars: Mus musculus, sc; read-out: ED50. The essentials:
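Groups of five to six female CD1 mice given drug subcutaneously (10 mL kg-1) 30 min before ip phenyl-p-benzoquinone 2.5 mg kg-1. Writhes (abdominal constrictions/hind-limb extensions) counted over 2.5 min from 10 min post-PBQ. ED50, the dose giving 50% fewer writhes than vehicle, from linear regression.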

The species named for the next experiment is Cavia porcellus. The experiment in a line: Inhibition of electrically induced contractions on the guinea pig ileum. Particulars: read-out: ED50 (the source's name). A digest of the protocol: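 Guinea pig ileum contractions evoked by coaxial stimulation at 0.1 Hz, 0.5-ms pulses, supramaximal voltage, recorded isometrically; dose-response curves built with 15-min washout between doses.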

For experiment [3], the species on record is Mus musculus. The experiment in a line: Dose ratio in the presence and absence of the peripheral opioid antagonist in N-methyl-nalorphine in AA writhing mice. A digest of the protocol:
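Acetic acid (0.6%, ip) writhing in male TFW mice; N-methylnalorphine 11.5 mg kg-1 ip 20 min before subcutaneous agonist. Writhes counted 5 min from 15 min post-irritant. Dose ratio taken as the shift between parallel regression lines with and without antagonist.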

Experiment [4] relates to Mus musculus. The experiment in a line: Antinociceptive activity of subcutaneously administered compound in acetic acid (AA) induced writhing mice. Conditions: sc. The essentials: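 Male TFW mice, groups of five to six, given drug subcutaneously (10 mL kg-1), then ip acetic acid 0.6% at 25 mL kg-1. Writhes counted for 5 min beginning 15 min after acetic acid. ED50 = dose reducing writhes 50% versus vehicle, by linear regression.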

In experiment [5] the test system is Mus musculus. The experiment in a line: Antinociceptive activity in the hot plate test (central activity) in rodents, when compound administered subcutaneously. Particulars: sc. The essentials:
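Male CFLP mice, groups of five to six, placed on a copper surface held at 55 °C; latency to paw licking/shaking or jumping recorded, 30-s cut-off. Drug given subcutaneously at 10 mL kg-1. ED50 = dose doubling response latency versus vehicle, by parallel-line probit analysis.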
(In hot-plate and tail-flick tests a longer latency is read as antinociception.)

Usually Inhibition stands for the relative decrease from the control value, in per cent. A low value points to a response near the control. Broadly, the ED50 is the dose that gives a 50% effect, or the effect in half of the subjects. On to `CC(=O)O.CCN(CCc1ccco1)C(=O)CNC(=O)[C@@H](CCCN=C(N)N)NC(=O)[C@H](Cc1ccc(O)cc1)N=C(N)N`, for which the Inhibition in the experiment on Mus musculus [1] is listed as 10%. Also, in the experiment on Mus musculus [2], the ED50 worked out at 0.32 mg/kg. For the same compound, in the experiment listed under Cavia porcellus, the EC50 was 10.9 nM.
On to `CC(=O)O.CCN(Cc1ccc(-c2ccccc2)cc1)C(=O)CNC(=O)[C@@H](CCCN=C(N)N)NC(=O)[C@H](Cc1ccc(O)cc1)N=C(N)N`, for which the Inhibition in the experiment on Mus musculus [1] amounted to 0%. Moreover, the ED50 with Mus musculus [2] was 2.3 mg/kg. The EC50 in the experiment filed under Cavia porcellus stood at 324 nM.
`NC(N)=NCCC[C@@H](NC(=O)[C@@H](N)Cc1ccc(O)cc1)C(=O)NCCSCCc1ccc([N+](=O)[O-])cc1`: the EC50 in the experiment listed under Cavia porcellus came to 42000 nM.
Turning to `CCN(CCc1ccccn1)C(=O)CNC(=O)[C@@H](CCCN=C(N)N)NC(=O)[C@@H](N)Cc1ccc(O)cc1`, in the experiment listed under Cavia porcellus, the EC50 amounted to 510 nM.
Turning to `CC(=O)O.CCN(CCc1ccc(C#N)cc1)C(=O)CNC(=O)[C@@H](CCCN=C(N)N)NC(=O)[C@@H](N)Cc1ccc(O)cc1`, the Ratio in the experiment listed under Mus musculus [3] is listed as 1.4. The same compound registered an ED50 in the experiment with Mus musculus [4] of 2.2 mg/kg. In addition, in the experiment filed under Cavia porcellus, the EC50 is 1800 nM.
In the case of `CC(=O)O.CCN(C(=O)CNC(=O)[C@@H](CCCN=C(N)N)NC(=O)[C@@H](N)Cc1ccc(O)cc1)[C@@H](Cc1cccc(F)c1)C(N)=O`, in the experiment filed under Mus musculus [3], the Ratio is recorded as 2.2. In addition, the results for the ED50 in the experiment with Mus musculus [2], in the experiment on Mus musculus [4] and with Mus musculus [5] were 0.08 mg/kg, 0.04 mg/kg and 1.7 mg/kg, respectively. In the experiment listed under Cavia porcellus, the EC50 came to 25 nM.
For the compound `CC(=O)O.CN(C(=O)CNC(=O)[C@@H](CCCN=C(N)N)NC(=O)[C@@H](N)Cc1ccc(O)cc1)[C@@H](Cc1ccc([N+](=O)[O-])cc1)C(N)=O`, the Ratio in the experiment filed under Mus musculus [3] was 2.5. The compound further displayed an ED50 in the experiment with Mus musculus [4] of 0.25 mg/kg. In the experiment listed under Cavia porcellus, the EC50 stood at 36.5 nM.
In the same order, the values of `CC(=O)O.CCN(C(=O)CNC(=O)[C@@H](CCCN=C(N)N)NC(=O)[C@@H](N)Cc1ccc(O)cc1)[C@@H](Cc1ccc(Cl)cc1)C(N)=O` are 1.3, 0.03 mg/kg and 0.64 nM.
Turning to `CC(=O)O.CCN(C(=O)CNC(=O)[C@@H](CCSC)NC(=O)[C@@H](N)Cc1ccc(O)cc1)[C@@H](Cc1ccc([N+](=O)[O-])cc1)C(N)=O`, the Ratio in the experiment listed under Mus musculus [3] came to 0.8. For the same compound, in the experiment with Mus musculus [4], the ED50 was found to be 0.0015 mg/kg. Further, the EC50 in the experiment filed under Cavia porcellus came to 1.2 nM.
On to `CC(=O)O.CCN(C(=O)CNC(=O)[C@@H](CCCN=C(N)N)NC(=O)[C@@H](N)Cc1ccc(O)cc1)[C@@H](Cc1ccc(C(F)(F)F)cc1)C(N)=O`, for which the Ratio in the experiment filed under Mus musculus [3] was determined as 2.9. The ED50 in the experiment with Mus musculus [4] amounted to 0.13 mg/kg; in the experiment on Mus musculus [5], 16.9 mg/kg. The EC50 in the experiment listed under Cavia porcellus worked out at 6.25 nM.
Turning to `CC(=O)O.CCN(CCc1ccc([N+](=O)[O-])s1)C(=O)CNC(=O)[C@@H](CCCN=C(N)N)NC(=O)[C@@H](N)Cc1ccc(O)cc1`, the Ratio in the experiment filed under Mus musculus [3] was determined as 6.2. In addition, in the experiment on Mus musculus [4], the ED50 was 1.7 mg/kg. For the same compound, the EC50 in the experiment filed under Cavia porcellus is 217 nM.
Regarding `CCN(CCc1sccc1[N+](=O)[O-])C(=O)CNC(=O)[C@@H](CCCN=C(N)N)NC(=O)[C@@H](N)Cc1ccc(O)cc1`, the EC50 in the experiment listed under Cavia porcellus stood at 146 nM.
As for `CC(=O)O.CCN(CCc1ccc([N+](=O)[O-])cc1)C(=O)CNC(=O)[C@@H](CCSC)NC(=O)[C@@H](N)Cc1ccc(O)cc1`, the Ratio in the experiment filed under Mus musculus [3] is reported as 1.1. For the same compound, the 50% effect level in the experiment with Mus musculus [4] (ED50) was put at a dose of 0.87 mg/kg. In addition, in the experiment listed under Cavia porcellus, the EC50 is 41 nM.
With `CCN(Cc1c(F)c(F)c(F)c(F)c1F)C(=O)CNC(=O)[C@@H](CCCN=C(N)N)NC(=O)[C@@H](N)Cc1ccc(O)cc1`, the EC50 in the experiment listed under Cavia porcellus is 820 nM.
In the case of `CC(=O)O.CCN(Cc1ccc([N+](=O)[O-])cc1)C(=O)CNC(=O)[C@@H](CCCN=C(N)N)NC(=O)[C@H](Cc1ccc(O)cc1)N=C(N)N`, the Ratio in the experiment filed under Mus musculus [3] is listed as 4.6. Also, the ED50 with Mus musculus [2] amounted to 7.8 mg/kg; in the experiment on Mus musculus [4] it was 0.9 mg/kg. Besides, in the experiment listed under Cavia porcellus, the EC50 came out at 470 nM.
In the experiment on Mus musculus [1], `CC(=O)O.CCN(CCc1ccc([N+](=O)[O-])s1)C(=O)CNC(=O)[C@@H](CCCN=C(N)N)NC(=O)[C@H](Cc1ccc(O)cc1)N=C(N)N` showed an Inhibition of 7%. For the same compound, the ED50 in the experiment with Mus musculus [2] worked out at 2 mg/kg. In the experiment filed under Cavia porcellus, the EC50 is 25.2 nM.
